Converted amounts (≈) assume the structure as drawn. The source made the active and inactive calls. The calls are words filed in the database; no cut-off is given here.
Legend:
[1] = biological target: T1, Melanin-concentrating hormone receptor 1 (Homo sapiens, UniProt Q99705); experiment: Displacement of radiolabeled iodo-MCH from human MCHR1 expressed in HEK293 cells; format: cell-based
[2] = Ratio of drug level in brain against blood in rat 0.3 mg/kg/hr, iv; format: ADME, organism-based; parameters: route intravenous; conditions: read-out: BBR
Outline: (§1)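 Rats given compound dissolved in 2% (v/v) DMSO in 5% (w/v) aqueous dextrose by constant iv infusion over 12 h, target 0.3 mg free base/kg/h, for steady-state brain:blood measurement. Blood clearance is the initial elimination rate from blood per unit body mass after this iv dosing.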

[3] = Clearance in rat at 0.3 mg/kg/hr, iv; format: ADME, organism-based; parameters: route intravenous; conditions: in vivo; outline: as §1
Liver microsomes = experiment: Intrinsic clearance in rat liver microsome; format: ADME
Outline: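 Rat liver microsomes at 0.5 mg/mL protein, starting compound 0.5 µM. Compound loss followed as a concentration-time profile. First-order rate constant K taken from the profile; CLi = K·V, scaled and given in mL/min/g liver.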

[4] = Solubility of the compound; format: physicochemical
[5] = biological target: T2, 5-hydroxytryptamine receptor 2C (Homo sapiens, UniProt P28335); experiment: Binding affinity to 5HT2C receptor
T2 sequence (P28335 whole entry): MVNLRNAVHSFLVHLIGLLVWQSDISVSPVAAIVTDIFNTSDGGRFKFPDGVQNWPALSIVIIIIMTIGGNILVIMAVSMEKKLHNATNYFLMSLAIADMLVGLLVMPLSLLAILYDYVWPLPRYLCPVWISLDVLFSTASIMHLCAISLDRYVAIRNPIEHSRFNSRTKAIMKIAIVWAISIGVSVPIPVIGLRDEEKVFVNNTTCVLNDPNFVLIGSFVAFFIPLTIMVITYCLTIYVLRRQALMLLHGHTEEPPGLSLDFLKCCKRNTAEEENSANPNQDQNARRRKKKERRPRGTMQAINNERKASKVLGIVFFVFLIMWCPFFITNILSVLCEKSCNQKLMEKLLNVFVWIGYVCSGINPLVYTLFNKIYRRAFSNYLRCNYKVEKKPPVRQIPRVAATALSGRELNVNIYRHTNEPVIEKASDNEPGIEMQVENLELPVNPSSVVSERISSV

[6] = biological target: T1, Melanin-concentrating hormone receptor 1; experiment: Antagonist activity at human MCHR1 expressed in HEK293 cells assessed as inhibition of MCH-stimulated calcium mobilization; format: functional, cell-based
Outline: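 Stably transfected HEK293 cells re-seeded on poly-D-lysine and grown 24 h, loaded with fluorescent indicator in assay buffer plus probenecid, washed, then exposed to compound for 30 min. FLIPR readings taken before and after an EC80 concentration of MCH. Apparent pKb fitted to the MCH response with a 4-parameter logistic equation.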

[7] = biological target: Melanin-concentrating hormone receptor (Homo sapiens) (UniProt Q969V1+Q99705); experiment: Antagonizing effect on MCH-stimulated CRF release in rat hypothalamus; format: functional, tissue-based; conditions: target entry is the homologue from another species
Melanin-concentrating hormone receptor (Homo sapiens), sequence (Q969V1 whole entry, looked up): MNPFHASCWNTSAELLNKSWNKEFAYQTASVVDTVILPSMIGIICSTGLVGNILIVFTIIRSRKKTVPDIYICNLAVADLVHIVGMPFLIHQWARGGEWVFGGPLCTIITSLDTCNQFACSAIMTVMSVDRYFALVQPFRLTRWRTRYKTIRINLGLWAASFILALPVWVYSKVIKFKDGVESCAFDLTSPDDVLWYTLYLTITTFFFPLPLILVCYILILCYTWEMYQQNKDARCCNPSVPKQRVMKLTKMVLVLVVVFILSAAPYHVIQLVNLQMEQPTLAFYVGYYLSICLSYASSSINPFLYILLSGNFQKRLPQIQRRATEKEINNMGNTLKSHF
Melanin-concentrating hormone receptor (Homo sapiens), sequence (Q99705 whole entry, looked up): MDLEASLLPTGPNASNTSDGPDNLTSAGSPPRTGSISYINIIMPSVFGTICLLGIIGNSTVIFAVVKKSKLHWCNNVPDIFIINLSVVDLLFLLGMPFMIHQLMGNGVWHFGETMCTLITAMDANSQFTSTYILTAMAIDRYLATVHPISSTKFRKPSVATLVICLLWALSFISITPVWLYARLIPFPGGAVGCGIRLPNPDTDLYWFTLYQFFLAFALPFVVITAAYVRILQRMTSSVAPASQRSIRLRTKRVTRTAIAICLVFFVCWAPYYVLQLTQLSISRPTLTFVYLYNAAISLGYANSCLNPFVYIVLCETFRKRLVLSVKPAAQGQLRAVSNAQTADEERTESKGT

[8] = Oral bioavailability in Sprague-Dawley rat; format: ADME, organism-based; conditions: in vivo
Outline: (§2)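 Cannulated Sprague-Dawley rats (n ≥ 3), crossover over two study days: iv infusion of buffered compound at 10 mL/kg/h, target 1.0 mg pfb/kg, blood sampled up to 24 h. After ≥2 days recovery, oral gavage of a suspension in aq methylcellulose (1.5 mg pfb/mL, 2 mL/kg), target 3 mg pfb/kg, blood sampled pre-dose and up to 27 h.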

[9] = AUC in Sprague-Dawley rat; format: ADME, organism-based; conditions: plasma; outline: as §2
[10] = Solubility in water; format: physicochemical
[11] = Solubility in artificial cerebrospinal fluid; format: physicochemical

T1 sequence (Q99705 whole entry): as the sequence (Q99705 whole entry, looked up) above

| Ki [1] [nM] | SMILES | further results |
| --- | --- | --- |
| > 10000 | COc1cc(N(C)S(=O)(=O)c2ccc(-c3ccccc3)cc2)ccc1OCCN(C(C)C)C(C)C | – |
| 20 | CCN(CC)CCOc1ccc(N(C)C(=O)c2ccc(-c3ccccc3)cc2)cc1OC | Kp [2]: 0.1; clearance [3]: 51 mL/min/kg; CL (Liver microsomes): 5 mL/min/g |
| 31.6 | CCN(CC)CCOc1ccc(NC(=O)c2ccc(-c3ccccc3)cc2)cc1OC | CL (Liver microsomes): 4 mL/min/g |
| 25.1 | COc1cc(NC(=O)c2ccc(C3CCCCC3)cc2)ccc1OCCN(C(C)C)C(C)C | – |
| 158 | COc1cc(NC(=O)c2cccc(Cc3ccccc3)c2)ccc1OCCN(C(C)C)C(C)C | – |
| 50.1 | COc1cc(NC(=O)c2ccc(-c3ccccc3)cc2)ccc1OCCN(C)C | – |
| 5010 | COc1cc(NC(=O)c2cccc(-c3ccccc3)c2)ccc1OCCN(C(C)C)C(C)C | – |
| 79.4 | COc1cc(NC(=O)c2cccc(Oc3ccccc3)c2)ccc1OCCN(C(C)C)C(C)C | – |
| 63.1 | CC(C)N(CCOc1ccc(NC(=O)c2ccc(-c3ccccc3)cc2)cc1)C(C)C | – |
| 50.1 | CCc1cc(NC(=O)c2ccc(-c3ccccc3)cc2)ccc1OCCN(CC)CC | – |
| 251 | COc1cc(NC(=O)c2ccc(-c3cccc(C(F)(F)F)c3)cc2)ccc1OCCN(C(C)C)C(C)C | – |
| 39.8 | COc1cc(NC(=O)c2ccc(-c3ccccc3C)cc2)ccc1OCCN(C(C)C)C(C)C | – |
| > 10000 | COc1cc(NC(=O)c2cccc(C(=O)c3ccccc3)c2)ccc1OCCN(C(C)C)C(C)C | – |
| 251 | CCN(CC)CCOc1ccc(NC(=O)c2ccc(-c3ccccc3)cc2)cc1C(C)O (stereo not given) | – |
| 31.6 | COc1cc(NC(=O)c2ccc(-c3ccccc3)cc2)ccc1OCCN(C(C)C)C(C)C | solubility [4]: 4 µg/mL (≈ 8.96 µM); Kp [2]: 2.7; clearance [3]: 67 mL/min/kg; Ki [5]: 158 nM; CL (Liver microsomes): 9 mL/min/g; pKb [6]: 7.5 |
| > 10000 | COc1cc(NS(=O)(=O)c2ccc(-c3ccccc3)cc2)ccc1OCCN1CCCC1 | – |
| 25.1 | Cc1cc(OCCN(C(C)C)C(C)C)ccc1NC(=O)c1ccc(-c2ccccc2)cc1 | – |
| 100 | COc1cc(N(C)C(=O)c2ccc(C3CCCCC3)cc2)ccc1OCCN(C(C)C)C(C)C | – |
| > 6310 | COc1cc(NC(=O)c2ccc(Br)cc2)ccc1OCCN(C(C)C)C(C)C | – |

| Ki [1] [nM] | SMILES | further results |
| --- | --- | --- |
| 79.4 | COc1cc(NC(=O)c2ccc(-c3ccc(C(F)(F)F)cc3)cc2)ccc1OCCN(C(C)C)C(C)C | – |
| 20 | CCN(CC)CCOc1ccc(N(C)C(=O)c2ccc(-c3ccc(C(F)(F)F)cc3)cc2)cc1OC | Kp [2]: 1; Activity [7]: Active; clearance [3]: 16 mL/min/kg; CL (Liver microsomes): 4 mL/min/g; bioavailability [8]: 30%; AUC [9]: 2.37 µM·h |
| 20 | COc1cc(N(C)C(=O)c2ccc(-c3ccccc3)cc2)ccc1OCCN1CCCC1 | Kp [2]: 0.1; clearance [3]: 57 mL/min/kg; CL (Liver microsomes): 2 mL/min/g |
| 63.1 | Cc1cc(NC(=O)c2ccc(-c3ccccc3)cc2)ccc1OCCN(C(C)C)C(C)C | – |
| 126 | COc1cc(NC(=O)c2ccc(-c3ccccc3)cc2C)ccc1OCCN(C(C)C)C(C)C | – |
| > 10000 | COc1cc(NC(=O)c2ccc(C(C)(C)C)cc2)ccc1OCCN(C(C)C)C(C)C | – |
| 398 | COc1cc(N(C)C(=O)c2cccc(Oc3ccccc3)c2)ccc1OCCN(C(C)C)C(C)C | – |
| 200 | COc1cc(NC(=O)c2ccc(Oc3ccccc3)cc2)ccc1OCCN(C(C)C)C(C)C | – |
| 15.8 | COc1cc(N(C)C(=O)c2ccc(-c3ccccc3)cc2)ccc1OCCN(C(C)C)C(C)C | CL (Liver microsomes): 19 mL/min/g; solubility [10]: > 500 µg/mL; solubility [11]: > 500 µg/mL |
| > 10000 | COc1cc(NC(=O)c2ccccc2)ccc1OCCN(C(C)C)C(C)C | – |
| 31.6 | CCN(CC)CCOc1ccc(NC(=O)c2ccc(-c3ccccc3)cc2)cc1C(C)=O | – |
| 158 | COc1cc(NC(=O)c2ccc(-c3ccccc3)c(C)c2)ccc1OCCN(C(C)C)C(C)C | – |
| 79.4 | COc1cc(N(C)C(=O)c2ccc(Cc3ccccc3)cc2)ccc1OCCN(C(C)C)C(C)C | – |
| 50.1 | COc1cc(NC(=O)c2ccc(-c3ccccc3)cc2)ccc1OCCN(C)Cc1ccccc1 | – |
| 398 | CC(C)N(CCOc1ccc(NC(=O)c2ccc(-c3ccccc3)cc2)cc1F)C(C)C | – |
| 39.8 | COc1cc(NC(=O)c2ccc(-c3ccccc3)cc2)ccc1OCCN1CCCCC1 | – |
| 31.6 | COc1cc(NC(=O)c2ccc(-c3ccccc3)cc2)ccc1OCCN1CCCC1 | CL (Liver microsomes): 2 mL/min/g |
| 251 | CCN(CC)CCOc1ccc(N(CC)C(=O)c2ccc(-c3ccccc3)cc2)cc1OC | – |
